Results published in article PMC4831591 (International Journal of Nanomedicine, 2016).
Converted amounts (≈) assume the structure as drawn.

Experiments:
[1] = In vitro drug-release assay by dialysis; assay type: physicochemical; settings: 37°C, PBS pH 7.4, 48 hours, n=3
Procedure, shortened: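 Dialysis in 2,000 Da MWCO bag against PBS pH 7.4, stirred 48 h at 37±0.5°C. Medium sampled at time points and replaced. Total drug found by methanol disruption of liposomes. Quantified by HPLC: C18 column, methanol/0.025 M KH2PO4 (11:89, pH 3 with H3PO4), 1.0 mL/min, UV 210 nm; n=3.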

H22 cells = experiment: In vitro cytotoxicity, MTT assay; assay type: cell-based, murine; settings: n=3
Procedure, shortened: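 Log-phase H22 cells seeded at 10^4/well, grown 24 h, medium renewed. Treated at 0.8, 4, 20, 100, 500 μg/mL for 24 or 48 h; blank liposomes at matched concentrations. MTT (5 mg/mL stock in PBS) added for 4 h, formazan dissolved in DMSO, A490 read. Inhibition rate = (1 − A490 treated/A490 untreated)×100.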

[2] = Biodistribution study in H22 tumor-bearing mice; assay type: in vivo; settings: n=6; for AUC0–8 / Cmax / t½: 2 mg/kg intravenous
Procedure, shortened: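 Subcutaneous H22 model: ascites cells from donor mice diluted in saline to 1×10^7/mL and injected into right hind limb (~0.1 mL/10 g). At ~300 mm3 tumor, mice randomized; single tail-vein 2 mg/kg; killed at 1, 2, 4, 8 h (n=6). Tumor and organs rinsed, weighed, homogenized 1:4 w/v in saline. HCl/IS/acetone extraction; FDA-validated LC-MS/MS. Noncompartmental AUC0–8, Cmax; Te = AUC target/(target+untargeted)×100.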

H22 tumor-bearing mice = experiment: In vivo antineoplastic activity in H22 tumor-bearing mice; settings: 2 mg/kg per day, days 1–9, measured on day 10, n=10
Procedure, shortened: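 H22 cells in saline (1×10^7/mL) injected subcutaneously in right hind limb on day 0. Mice randomized to PBS control or treatment, 2 mg/kg tail vein daily on days 1–9 (n=10). Tumor volume by caliper and body weight daily. Killed day 10 and tumors excised and weighed. IRw = (1 − Wdrug/Wcontrol)×100.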

## O=C(O)[C@@H]1[C@H](C(=O)O)[C@H]2CC[C@@H]1O2 [DM-NCTD, diacid metabolite of norcantharidin]
[1]
  In vitro release of DM-NCTD: quickly and completely released
H22 cells; 24 hours
  IC50 on H22 cell lines: 39.6 ± 1.20 µg/mL (≈ 213 µM)
H22 cells; 48 hours
  IC50 on H22 cell lines: 30.0 ± 1.73 µg/mL (≈ 161 µM)
[2]; 2 mg/kg tail vein
  Time at which the highest concentrations were achieved in tissues and tumors: 2 h
[2]; heart
  AUC0–8: 116.98±10.63 ng⋅h/mL
  Cmax: 24.08 ± 2.39 ng/mL
  t½: 110 ± 15 min
[2]; kidney
  AUC0–8: 1,283.72±66.1 ng⋅h/mL
  Cmax: 427.14 ± 20.81 ng/mL
  t½: 56.4 ± 16.8 min
[2]; liver
  AUC0–8: 1,481.15±51.3 ng⋅h/mL
  Cmax: 330.15 ± 13.96 ng/mL
  t½: 56.4 ± 13.2 min
[2]; lung
  AUC0–8: 266.17±13.55 ng⋅h/mL
  Cmax: 73.43 ± 6.17 ng/mL
  t½: 90.6 ± 19.2 min
[2]; spleen
  AUC0–8: 740.09±25.16 ng⋅h/mL
  Cmax: 340.11 ± 17.74 ng/mL
  t½: 53.4 ± 1.2 min
[2]; tumor
  AUC0–8: 223.18±17.56 ng⋅h/mL
  Cmax: 54.57 ± 9.21 ng/mL
  t½: 61.2 ± 8.4 min
H22 tumor-bearing mice
  Tumor weight: 1.02 ± 0.3 g
H22 tumor-bearing mice; vs PBS control
  IRw (inhibition rate on tumor weight): 30.14%
